Reference: ChEMBL document CHEMBL4229382, “Phenylthiazoles with tert-Butyl side chain: Metabolically stable with anti-biofilm activity” (Eur J Med Chem, 2018)
Converted amounts (≈) assume the structure as drawn.

Tests used:
Staphylococcus aureus [1] = test: Inhibition of biofilm formation in methicillin-resistant Staphylococcus aureus NRS384 USA300 after 24 hrs by crystal violet staining-based spectrophotometric analysis
Staphylococcus aureus [2] = test: Antibacterial activity against methicillin-resistant Staphylococcus aureus NRS384 USA300 after 18 hrs by broth microdilution assay; format: functional; details: NRS384 USA300, 18 h
Outline: (§1)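 Broth microdilution: inoculum from 0.5 McFarland suspension diluted to about 5 × 10^5 CFU/mL. Media were cation-adjusted Mueller-Hinton broth for staphylococci, brain heart infusion for E. faecium, and tryptone soya broth for E. faecalis, S. pneumoniae and L. monocytogenes.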

Staphylococcus aureus [3] = test: Antibacterial activity against vancomycin-resistant Staphylococcus aureus VRS10 after 18 hrs by broth microdilution assay; format: functional; details: VRS10, 18 h
Outline: as §1

Staphylococcus aureus [4] = test: Antibacterial activity against methicillin-resistant Staphylococcus aureus NRS123 USA400 after 18 hrs by broth microdilution assay; format: functional; details: NRS123 USA400, 18 h
Outline: as §1

Staphylococcus aureus [5] = test: Antibacterial activity against methicillin-resistant Staphylococcus aureus 2658 RCMB after 18 hrs by broth microdilution assay; format: functional
Outline: as §1

Staphylococcus aureus [6] = test: Antibacterial activity against methicillin-resistant Staphylococcus aureus NRS386 after 18 hrs by broth microdilution assay; format: functional; details: NRS386, 18 h
Outline: as §1

Enterococcus faecium [7] = test: Antibacterial activity against vancomycin-resistant Enterococcus faecium ATCC 700221 after 18 hrs by broth microdilution assay; format: functional; details: ATCC 700221, 18 h
Outline: as §1

Staphylococcus aureus [8] = test: Bactericidal activity against vancomycin-resistant Staphylococcus aureus VRS10 incubated fo 18 hrs followed by re-plating on tryptic soy agar plates at 37 degC for 18 hrs by broth microdilution assay; format: functional; details: VRS10, 18 h
Listeria monocytogenes [9] = test: Antibacterial activity against Listeria monocytogenes ATCC 19111 after 18 hrs by broth microdilution assay; format: functional; details: ATCC 19111, 18 h
Caco-2 = test: Cytotoxicity against human Caco2 cells at 32 ug/ml after 2 hrs by MTS assay; format: cell-based; details: caco-2, 2 h
Outline: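 Caco-2 cells grown in DMEM with 20% FBS, non-essential amino acids and penicillin-streptomycin, 37 °C, 5% CO2; exposed in triplicate to compounds (16, 32, 64 µg/mL) for 2 h; MTS added, 4 h further incubation, OD490 read; viability as percent of DMSO-treated controls; two independent experiments.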

Staphylococcus aureus [10] = test: Bactericidal activity against methicillin-resistant Staphylococcus aureus NRS384 USA300 incubated fo 18 hrs followed by re-plating on tryptic soy agar plates at 37 degC for 18 hrs by broth microdilution assay; format: functional; details: NRS384 USA300, 18 h
Staphylococcus aureus [11] = test: Inhibition of biofilm formation in methicillin-resistant Staphylococcus aureus NRS384 USA300 at 2 times MIC after 24 hrs by crystal violet staining-based spectrophotometric analysis relative to control; parameters: scale not given: the % may be the effect or the level left
Staphylococcus aureus [12] = test: Antibacterial activity against vancomycin-resistant Staphylococcus aureus VRS12 after 18 hrs by broth microdilution assay; format: functional; details: VRS12, 18 h
Outline: as §1

Staphylococcus aureus [13] = test: Bactericidal activity against methicillin-resistant Staphylococcus aureus NRS385 incubated fo 18 hrs followed by re-plating on tryptic soy agar plates at 37 degC for 18 hrs by broth microdilution assay; format: functional; details: NRS385, 18 h
Listeria monocytogenes [14] = test: Selectivity ratio of MBC to MIC for Listeria monocytogenes ATCC 19111; format: functional
[15] = tested on: Staphylococcus epidermidis; test: Antibacterial activity against methicillin-resistant Staphylococcus epidermidis NRS101 after 18 hrs by broth microdilution assay; format: functional; details: NRS101, 18 h
Outline: as §1

Staphylococcus aureus [16] = test: Bactericidal activity against methicillin-resistant Staphylococcus aureus NRS119 incubated fo 18 hrs followed by re-plating on tryptic soy agar plates at 37 degC for 18 hrs by broth microdilution assay; format: functional; details: NRS119, 18 h
Listeria monocytogenes [17] = test: Bactericidal activity against Listeria monocytogenes ATCC 19111 incubated fo 18 hrs followed by re-plating on tryptic soy agar plates at 37 degC for 18 hrs by broth microdilution assay; format: functional; details: ATCC 19111, 18 h
Staphylococcus aureus [18] = test: Antibacterial activity against methicillin-resistant Staphylococcus aureus NRS123 USA400 assessed as reduction in bacterial burden measured over 24 hrs by time kill assay; format: functional
Outline: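 Samples taken at 0, 2, 4, 6, 8, 12 and 24 h were serially diluted in PBS, plated on TSA and incubated ≥18 h for viable CFU/mL. DMSO was the negative control; two independent experiments.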

Staphylococcus aureus [19] = test: Inhibition of biofilm formation in methicillin-resistant Staphylococcus aureus NRS384 USA300 at 1 time MIC after 24 hrs by crystal violet staining-based spectrophotometric analysis relative to control; parameters: scale not given: the % may be the effect or the level left
Staphylococcus aureus [20] = test: Antibacterial activity against methicillin-sensitive Staphylococcus aureus NRS107 after 18 hrs by broth microdilution assay; format: functional; details: NRS107, 18 h
Outline: as §1

Staphylococcus aureus [21] = test: Bactericidal activity against methicillin-resistant Staphylococcus aureus NRS123 USA400 incubated fo 18 hrs followed by re-plating on tryptic soy agar plates at 37 degC for 18 hrs by broth microdilution assay; format: functional; details: NRS123 USA400, 18 h
Staphylococcus aureus [22] = test: Antibacterial activity against methicillin-sensitive Staphylococcus aureus ATCC 6538 after 18 hrs by broth microdilution assay; format: functional; details: ATCC 6538, 18 h
Outline: as §1

Streptococcus pneumoniae [23] = test: Antibacterial activity against methicillin-resistant Streptococcus pneumoniae ATCC 700677 after 18 hrs by broth microdilution assay; format: functional; details: ATCC 700677, 18 h
Outline: as §1

Streptococcus pneumoniae [24] = test: Antibacterial activity against cephalosporin-resistant Streptococcus pneumoniae ATCC 51916 after 18 hrs by broth microdilution assay; format: functional; details: ATCC 51916, 18 h
Outline: as §1

Enterococcus faecalis = test: Antibacterial activity against vancomycin-resistant Enterococcus faecalis ATCC 51299 after 18 hrs by broth microdilution assay; format: functional; details: ATCC 51299, 18 h
Outline: as §1

Staphylococcus aureus [25] = test: Antibacterial activity against methicillin-resistant Staphylococcus aureus NRS385 after 18 hrs by broth microdilution assay; format: functional; details: NRS385, 18 h
Outline: as §1

[26] = tested on: Staphylococcus epidermidis; test: Bactericidal activity against methicillin-resistant Staphylococcus epidermidis NRS101 incubated fo 18 hrs followed by re-plating on tryptic soy agar plates at 37 degC for 18 hrs by broth microdilution assay; format: functional; details: NRS101, 18 h
Staphylococcus aureus [27] = test: Bactericidal activity against vancomycin-resistant Staphylococcus aureus VRS12 incubated fo 18 hrs followed by re-plating on tryptic soy agar plates at 37 degC for 18 hrs by broth microdilution assay; format: functional; details: VRS12, 18 h
Staphylococcus aureus [28] = test: Bactericidal activity against methicillin-sensitive Staphylococcus aureus NRS107 incubated fo 18 hrs followed by re-plating on tryptic soy agar plates at 37 degC for 18 hrs by broth microdilution assay; format: functional; details: NRS107, 18 h
Staphylococcus aureus [29] = test: Bactericidal activity against methicillin-resistant Staphylococcus aureus NRS386 incubated fo 18 hrs followed by re-plating on tryptic soy agar plates at 37 degC for 18 hrs by broth microdilution assay; format: functional; details: NRS386, 18 h
Streptococcus pneumoniae [30] = test: Bactericidal activity against methicillin-resistant Streptococcus pneumoniae ATCC 700677 incubated fo 18 hrs followed by re-plating on tryptic soy agar plates at 37 degC for 18 hrs by broth microdilution assay; format: functional; details: ATCC 700677, 18 h
[31] = Safety index, ratio of cytotoxicity against human Caco2 cells at 32 ug/ml after 2 hrs by MTS assay to antibacterial activity against methicillin-resistant Staphylococcus aureus; format: toxicity, cell-based; details: Caco-2 cells
Enterococcus faecium [32] = test: Bactericidal activity against vancomycin-resistant Enterococcus faecium ATCC 700221 incubated fo 18 hrs followed by re-plating on tryptic soy agar plates at 37 degC for 18 hrs by broth microdilution assay; details: ATCC 700221, 18 h
Streptococcus pneumoniae [33] = test: Bactericidal activity against cephalosporin-resistant Streptococcus pneumoniae ATCC 51916 incubated fo 18 hrs followed by re-plating on tryptic soy agar plates at 37 degC for 18 hrs by broth microdilution assay; format: functional; details: ATCC 51916, 18 h
Staphylococcus aureus [34] = test: Antibacterial activity against methicillin-resistant Staphylococcus aureus NRS119 after 18 hrs by broth microdilution assay; format: functional; details: NRS119, 18 h
Outline: as §1

Staphylococcus aureus [35] = test: Bactericidal activity against methicillin-sensitive Staphylococcus aureus ATCC 6538 incubated fo 18 hrs followed by re-plating on tryptic soy agar plates at 37 degC for 18 hrs by broth microdilution assay; format: functional; details: ATCC 6538, 18 h

Q: For `Cc1nc(-c2ccc(C(C)(C)C)cc2)sc1-c1ccnc(NC(=N)c2cccnc2)n1`, which inhibition (Staphylococcus aureus [1]) is on record?
A: The inhibition was “Dose-dependent effect”.

Q: And the MIC (Staphylococcus aureus [2])?
A: The MIC was 4 µg/mL (≈ 9.33 µM).

Q: And the MIC (Staphylococcus aureus [3])?
A: The MIC was 4 µg/mL (≈ 9.33 µM).

Q: And the MIC (Staphylococcus aureus [4])?
A: Its MIC is 4 µg/mL (≈ 9.33 µM).

Q: What about the MIC (Staphylococcus aureus [5]) of the same compound?
A: The MIC was 0.78 µg/mL (≈ 1.82 µM).

Q: What about the MIC (Staphylococcus aureus [6]) of the same compound?
A: The MIC was 4 µg/mL (≈ 9.33 µM).

Q: And the MIC (Enterococcus faecium [7])?
A: The MIC was 8 µg/mL (≈ 18.7 µM).

Q: And the MBC (Staphylococcus aureus [8])?
A: Its MBC is 4 µg/mL (≈ 9.33 µM).

Q: What about the MIC (Listeria monocytogenes [9]) of the same compound?
A: The MIC was 4 µg/mL (≈ 9.33 µM).

Q: And the Activity (Caco-2)?
A: Its Activity is “Non-Toxic”.

Q: What about the MBC (Staphylococcus aureus [10]) of the same compound?
A: Its MBC is 4 µg/mL (≈ 9.33 µM).

Q: And the Activity (Staphylococcus aureus [11])?
A: Its Activity is 65.2%.

Q: And the MIC (Staphylococcus aureus [12])?
A: Its MIC is 4 µg/mL (≈ 9.33 µM).

Q: And the MBC (Staphylococcus aureus [13])?
A: The MBC was 4 µg/mL (≈ 9.33 µM).

Q: What about the Ratio (Listeria monocytogenes [14]) of the same compound?
A: The Ratio was >3.

Q: What about the MIC [15] of the same compound?
A: The MIC was 64 µg/mL (≈ 149 µM).

Q: What about the MBC (Staphylococcus aureus [16]) of the same compound?
A: The MBC was 4 µg/mL (≈ 9.33 µM).

Q: What about the MBC (Listeria monocytogenes [17]) of the same compound?
A: The MBC was 64 µg/mL (≈ 149 µM).

Q: What about the Activity (Staphylococcus aureus [18]) of the same compound?
A: The Activity was 2.3 log10CFU/ml.

Q: What about the Activity (Staphylococcus aureus [19]) of the same compound?
A: Its Activity is 45.8%.

Q: And the MIC (Staphylococcus aureus [20])?
A: Its MIC is 4 µg/mL (≈ 9.33 µM).

Q: And the MBC (Staphylococcus aureus [21])?
A: Its MBC is 4 µg/mL (≈ 9.33 µM).

Q: What about the MIC (Staphylococcus aureus [22]) of the same compound?
A: The MIC was 4 µg/mL (≈ 9.33 µM).

Q: What about the MIC (Streptococcus pneumoniae [23]) of the same compound?
A: The MIC was 4 µg/mL (≈ 9.33 µM).

Q: And the MIC (Streptococcus pneumoniae [24])?
A: Its MIC is 4 µg/mL (≈ 9.33 µM).

Q: What about the MIC (Enterococcus faecalis) of the same compound?
A: Its MIC is 8 µg/mL (≈ 18.7 µM).

Q: And the MIC (Staphylococcus aureus [25])?
A: The MIC was 4 µg/mL (≈ 9.33 µM).

Q: What about the MBC [26] of the same compound?
A: The MBC was > 64 µg/mL.

Q: What about the MBC (Staphylococcus aureus [27]) of the same compound?
A: The MBC was 4 µg/mL (≈ 9.33 µM).

Q: And the MBC (Staphylococcus aureus [28])?
A: The MBC was 4 µg/mL (≈ 9.33 µM).

Q: What about the MBC (Staphylococcus aureus [29]) of the same compound?
A: The MBC was 4 µg/mL (≈ 9.33 µM).

Q: What about the MBC (Streptococcus pneumoniae [30]) of the same compound?
A: The MBC was 8 µg/mL (≈ 18.7 µM).

Q: And the selectivity ratio at 2 h, 32 ug/ml [31]?
A: Its selectivity ratio at 2 h, 32 ug/ml is 8 to 30.

Q: What about the MBC (Enterococcus faecium [32]) of the same compound?
A: Its MBC is 16 µg/mL (≈ 37.3 µM).

Q: And the MBC (Streptococcus pneumoniae [33])?
A: The MBC was 8 µg/mL (≈ 18.7 µM).

Q: What about the MIC (Staphylococcus aureus [34]) of the same compound?
A: Its MIC is 4 µg/mL (≈ 9.33 µM).

Q: What about the MBC (Staphylococcus aureus [35]) of the same compound?
A: The MBC was 4 µg/mL (≈ 9.33 µM).
